# Measurements from ChEMBL document CHEMBL1157379, “Transcriptional response of Candida parapsilosis following exposure to farnesol” (2007).
# Activity calls are given as the source filed them. The calls are words filed in the database; no cut-off is given here.
# Experiments:
# Candida parapsilosis [1] = assay: Increase in CGD gene ortholog accession number orf19.2446 expression in Candida parapsilosis CLIB214 at 50 uM after 2 hrs by microarray based transcriptional profiling relative to control; format: functional
# Method in brief: (§1)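 Strain CLIB214 grown overnight in YPD at 30°C, diluted to A600 0.2 in fresh YPD at 30°C. After 4 h (A600 0.8), farnesol (40 mM methanol stock) added to 50 μM final, or an equal methanol volume as control; cells harvested 2 h later. RNA was accepted only with a 28S/18S ratio of 1.6–2.2. Cy3/Cy5-dCTP-labelled cDNA was made from 25 μg total RNA. Hybridisation was to duplicate-spotted 68-mer oligo arrays (3,849 genes) at 42°C for about 16 h. Six individual comparisons.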
# Candida albicans = assay: Antifungal activity against Candida albicans assessed as microbila killing effect; format: functional
# Candida parapsilosis [2] = assay: Increase in CGD gene ortholog accession number orf19.1457 expression in Candida parapsilosis CLIB214 at 50 uM after 2 hrs by microarray based transcriptional profiling relative to control; format: functional; method in brief: as §1
# Candida parapsilosis [3] = assay: Decrease in CGD gene ortholog accession number orf19.5877 expression in Candida parapsilosis CLIB214 at 50 uM after 2 hrs by microarray based transcriptional profiling relative to control; format: functional
# Method in brief: (§2)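 Cells in YPD at 30°C treated with 50 μM farnesol at 4 h, with a methanol control. RNA harvested 2 h later and kept only if 28S/18S ratio was 1.6–2.2 with no degradation. 25 μg total RNA oligo-dT primed and labeled with Cy3/Cy5-dCTP. Labeled cDNA hybridized about 16 h at 42°C to duplicate-spotted 68-mer oligo arrays. Six individual comparisons analyzed statistically.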
# Candida parapsilosis [4] = assay: Increase in GLN1 gene expression in Candida parapsilosis CLIB214 by RT-PCR; format: functional, organism-based
# Method in brief: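 Cultures in YPD at 30°C, diluted to A600 0.2; 50 μM farnesol (final) or methanol added at 4 h, RNA harvested 2 h later. RT-PCR: 95°C hot start 1 min 30 s, then 26 cycles (95°C 40 s, 55°C 2 min, 72°C 3 min), final 72°C 5 min; each gene signal normalized to ACT1.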
# Candida parapsilosis [5] = assay: Increase in PDB1 gene expression in Candida parapsilosis CLIB214 at 50 uM after 2 hrs by microarray based transcriptional profiling relative to control; format: functional
# Method in brief: (§3)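 Strain grown overnight in YPD at 30°C, diluted to A600 0.2 in YPD at 30°C; farnesol (40 mM methanol stock) added at 4 h (A600 0.8), final 50 μM; methanol-only control. Cells collected 2 h later for RNA. Labelled cDNA from 25 μg total RNA (Cy3/Cy5-dCTP) hybridized to 68-mer oligo arrays at 42°C ~16 h; six individual comparisons analysed statistically.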
# Candida parapsilosis [6] = assay: Decrease in CGD gene ortholog accession number orf19.4253 expression in Candida parapsilosis CLIB214 at 50 uM after 2 hrs by microarray based transcriptional profiling relative to control; format: functional; method in brief: as §2
# Candida parapsilosis [7] = assay: Increase in CGD gene ortholog accession number orf19.7097 expression in Candida parapsilosis CLIB214 at 50 uM after 2 hrs by microarray based transcriptional profiling relative to control; format: functional; method in brief: as §1
# Candida parapsilosis [8] = assay: Decrease in CGD gene ortholog accession number orf19.1608 expression in Candida parapsilosis CLIB214 at 50 uM after 2 hrs by microarray based transcriptional profiling relative to control; format: functional; method in brief: as §2
# Candida parapsilosis [9] = assay: Decrease in ZCF23 gene expression in Candida parapsilosis CLIB214 at 50 uM after 2 hrs by microarray based transcriptional profiling relative to control; format: functional; method in brief: as §1
# Candida parapsilosis [10] = assay: Increase in CGD gene ortholog accession number orf19.779 expression in Candida parapsilosis CLIB214 at 50 uM after 2 hrs by microarray based transcriptional profiling relative to control; format: functional; method in brief: as §1
# Candida parapsilosis [11] = assay: Decrease in PIKA gene expression in Candida parapsilosis CLIB214 at 50 uM after 2 hrs by microarray based transcriptional profiling relative to control; format: functional; method in brief: as §1
# Candida parapsilosis [12] = assay: Increase in DOT5 gene expression in Candida parapsilosis CLIB214 at 50 uM after 2 hrs by microarray based transcriptional profiling relative to control; format: functional; method in brief: as §3
# Candida parapsilosis [13] = assay: Decrease in CGD gene ortholog accession number orf19.5022 expression in Candida parapsilosis CLIB214 at 50 uM after 2 hrs by microarray based transcriptional profiling relative to control; format: functional; method in brief: as §2
# Candida parapsilosis [14] = assay: Increase in ENA2 gene expression in Candida parapsilosis CLIB214 at 50 uM after 2 hrs by microarray based transcriptional profiling relative to control; format: functional; method in brief: as §3
# Candida parapsilosis [15] = assay: Decrease in CGD gene ortholog accession number orf19.1728 expression in Candida parapsilosis CLIB214 at 50 uM after 2 hrs by microarray based transcriptional profiling relative to control; format: functional; method in brief: as §2
# Candida parapsilosis [16] = assay: Antifungal activity against Candida parapsilosis CLIB214 assessed as growth inhibition at 50 uM added after 4 hrs of bacterial growth measured after 2 hrs; format: functional; conditions: Lodderomyces parapsilosis
# Method in brief: (§4)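 Overnight YPD culture at 30°C diluted to A600 0.2 in YPD. Farnesol added to 50 μM final at 2, 4, 6 or 8 h of growth (A600 about 0.8 at 4 h, 2.3 at 6 h, 6 at 8 h). Growth compared with methanol controls by A600 or cell counts.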
# Candida parapsilosis [17] = assay: Decrease in CGD gene ortholog accession number orf19.719 expression in Candida parapsilosis CLIB214 at 50 uM after 2 hrs by microarray based transcriptional profiling relative to control; format: functional; method in brief: as §1
# Candida parapsilosis [18] = assay: Cell cycle arrest in Candida parapsilosis CLIB214 assessed as accumulation at G1 phase at 50 uM added 4 hrs after […] growth; format: functional, organism-based
# Method in brief: (§5)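 YPD culture diluted to A600 0.2 at 30°C. Farnesol added to 50 μM after 4 h. Budding cells scored by microscopy: unbudded as G1, small budded as S, large budded as G2/M. Compared with methanol controls.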
# Candida parapsilosis [19] = assay: Increase in ADH7 gene expression in Candida parapsilosis CLIB214 by RT-PCR; format: functional, organism-based
# Method in brief: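 RNA came from YPD cultures at 30°C given farnesol or methanol at 4 h (A600 0.8), harvested after 2 h. RT-PCR: 95°C hot start for 1.5 min, then 26 cycles (95°C 40 s, 55°C 2 min, 72°C 3 min), then a 5-min final extension at 72°C. Each gene's signal normalised to ACT1.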
# Candida parapsilosis [20] = assay: Increase in GIR2 gene expression in Candida parapsilosis CLIB214 at 50 uM after 2 hrs by microarray based transcriptional profiling relative to control; format: functional; method in brief: as §3
# Candida parapsilosis [21] = assay: Decrease in CGD gene ortholog accession number orf19.5156 expression in Candida parapsilosis CLIB214 at 50 uM after 2 hrs by microarray based transcriptional profiling relative to control; format: functional; method in brief: as §2
# Candida parapsilosis [22] = assay: Increase in CGD gene ortholog accession number orf19.3617 expression in Candida parapsilosis CLIB214 at 50 uM after 2 hrs by microarray based transcriptional profiling relative to control; format: functional; method in brief: as §1
# Candida parapsilosis [23] = assay: Antifungal activity against Candida parapsilosis CLIB214 assessed as growth inhibition at 50 uM added after 2 hrs of bacterial growth measured after 2 hrs; format: functional; conditions: Lodderomyces parapsilosis, CLIB214, 2 h; method in brief: as §4
# Candida parapsilosis [24] = assay: Cell cycle arrest in Candida parapsilosis CLIB214 assessed as accumulation at S phase at 50 uM added 4 hrs after […] growth; format: functional, organism-based; method in brief: as §5
smiles,measurement,setting,value
CC(C)=CCC/C(C)=C/CC/C(C)=C/CO [FARNESOL],fold change (FC),Candida parapsilosis [1],1.59
same,Activity,Candida albicans,80%
same,fold change (FC),Candida parapsilosis [2],1.55
same,fold change (FC),Candida parapsilosis [3],3.22
same,Activity,Candida parapsilosis [4],Active
same,fold change (FC),Candida parapsilosis [5],1.7
same,fold change (FC),Candida parapsilosis [6],1.63
same,fold change (FC),Candida parapsilosis [7],1.86
same,fold change (FC),Candida parapsilosis [8],1.62
same,fold change (FC),Candida parapsilosis [9],1.97
same,fold change (FC),Candida parapsilosis [10],1.72
same,fold change (FC),Candida parapsilosis [11],1.65
same,fold change (FC),Candida parapsilosis [12],1.5
same,fold change (FC),Candida parapsilosis [13],1.85
same,fold change (FC),Candida parapsilosis [14],1.77
same,fold change (FC),Candida parapsilosis [15],1.59
same,inhibition at 50 µM,Candida parapsilosis [16],88.5%
same,fold change (FC),Candida parapsilosis [17],1.65
same,Activity,Candida parapsilosis [18],Active
same,Activity,Candida parapsilosis [19],Active
same,fold change (FC),Candida parapsilosis [20],1.74
same,fold change (FC),Candida parapsilosis [21],2.02
same,fold change (FC),Candida parapsilosis [22],1.55
same,inhibition at 50 µM,Candida parapsilosis [23],68.5%
same,Activity,Candida parapsilosis [24],Active
